From ChEMBL document CHEMBL1137637, “Quinuclidine derivatives as potential antiparasitics” (Antimicrob Agents Chemother, 2007) come the findings set out here.

Assay [1] relates to Leishmania amazonensis. As to the kind of experiment: Inhibition of sterol biosynthesis in Leishmania mexicana amazonensis promastigotes assessed as reduction in endogenous cholesta-7,24-dien-3beta-ol level at 3 uM after 96 hrs by gas-liquid chromatography. Type of assay: functional. Details: scale not given: the % may be the effect or the level left. In short, it runs like this:
(§1)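 L. mexicana promastigotes exposed to compound for 96 h. Total lipids extracted and neutral sterols separated from polar lipids by silicic acid column chromatography. Sterols analysed by TLC and by quantitative capillary gas-liquid chromatography with mass spectrometry. Composition expressed as mass % of free sterols, compared with untreated control.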

Assay [2] deals with Leishmania amazonensis. As to the kind of experiment: Inhibition of sterol biosynthesis in Leishmania mexicana amazonensis promastigotes assessed as reduction in exogenous cholesterol level at 1 uM after 96 hrs by gas-liquid chromatography. It counts as functional. Details: scale not given: the % may be the effect or the level left. The procedure, abridged: as §1
Assay [3] has as its system Leishmania amazonensis. As to the kind of experiment: Antileishmanial activity against Leishmania mexicana amazonensis promastigotes by trypan blue exclusion method. Type of assay: functional, organism-based. In short, it runs like this:
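L. mexicana amazonensis promastigotes cultured in liver infusion-tryptose medium with lactalbumin and 10% FCS at 26°C, unagitated. Cultures started at 2 × 10⁶ cells/ml and drug added at 0.5–1 × 10⁷ cells/ml. Density counted by electronic particle counter and hemocytometer. Viability by trypan blue exclusion. Triplicate growth experiments.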

For assay [4], the system named is Leishmania amazonensis. Put plainly: Inhibition of sterol biosynthesis in Leishmania mexicana amazonensis promastigotes assessed as reduction in endogenous 5-dehydro episterol level at 3 uM after 96 hrs by gas-liquid chromatography. It counts as functional. The arrangement: scale not given: the % may be the effect or the level left. The procedure, abridged: as §1

Another assay relates to Plasmodium falciparum. Put plainly: Antiplasmodial activity after 48 hrs against chloroquine and pyrimethamine-resistant Plasmodium falciparum K1 in human erythrocytes by [3H]hypoxanthine uptake. Type of assay: functional, organism-based. In short, it runs like this: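 P. falciparum K1 in human red cells in RPMI 1640 with 5% Albumax, exposed to serial drug dilutions. Incubated 48 h at 37°C under reduced oxygen, then 0.5 μCi [³H]hypoxanthine per well for 24 h more. Cells harvested onto glass-fibre filters and counted by scintillation. Result expressed as % of untreated control, with IC50 from sigmoidal curve. Duplicate, plus an independent repeat for actives.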

The test system of assay [5] is Leishmania amazonensis. As to the kind of experiment: Inhibition of sterol biosynthesis in Leishmania mexicana amazonensis promastigotes assessed as reduction in endogenous episterol level at 3 uM after 96 hrs by gas-liquid chromatography. Type of assay: functional. Details: scale not given: the % may be the effect or the level left. In short, it runs like this: as §1

The subject of assay [6] is Leishmania amazonensis. As to the kind of experiment: Inhibition of sterol biosynthesis in Leishmania mexicana amazonensis promastigotes assessed as reduction in exogenous cholesterol level at 10 uM after 96 hrs by gas-liquid chromatography. The arrangement: scale not given: the % may be the effect or the level left. Type of assay: functional. In short, it runs like this:
as §1

Assay [7] concerns Leishmania amazonensis. Put plainly: Inhibition of sterol biosynthesis in Leishmania mexicana amazonensis promastigotes assessed as reduction in endogenous cholesta-7,24-dien-3beta-ol level at 1 uM after 96 hrs by gas-liquid chromatography. Type of assay: functional. Details: scale not given: the % may be the effect or the level left. The procedure, abridged:
as §1

In assay [8] the test system is Leishmania amazonensis. As to the kind of experiment: Inhibition of sterol biosynthesis in Leishmania mexicana amazonensis promastigotes assessed as reduction in endogenous 5-dehydro episterol level at 1 uM after 96 hrs by gas-liquid chromatography. It counts as functional. The arrangement: scale not given: the % may be the effect or the level left. In short, it runs like this:
as §1

The next assay has as its system Leishmania donovani. As to the kind of experiment: Antileishmanial activity against Leishmania donovani MHOM/ET/67/L82 axenic amastigotes after 72 hrs by resazurin assay. It counts as functional, organism-based. The conditions noted are these: MHOM/ET/67/L82, 72 h. The procedure, abridged: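 L. donovani MHOM/ET/67/L82 amastigotes grown axenically at 37°C in synthetic minimal medium at pH 5.4 with 10% heat-inactivated FBS under 5% CO2. 1 × 10⁵ amastigotes per well with seven threefold dilutions, 30 to 0.041 μg/ml. After 72 h, resazurin added for 2–4 h more. Fluorescence read at ex 536/em 588 nm. IC50 taken from sigmoidal curve. Run in duplicate, with an independent repeat for actives.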
(In general: Alamar Blue is a resazurin reagent that responds to reducing activity.)

For assay [9], the target named is T1, Farnesyltransferase, putative (Leishmania major, UniProt Q4Q5W4).
T1 sequence (Q4Q5W4 whole entry): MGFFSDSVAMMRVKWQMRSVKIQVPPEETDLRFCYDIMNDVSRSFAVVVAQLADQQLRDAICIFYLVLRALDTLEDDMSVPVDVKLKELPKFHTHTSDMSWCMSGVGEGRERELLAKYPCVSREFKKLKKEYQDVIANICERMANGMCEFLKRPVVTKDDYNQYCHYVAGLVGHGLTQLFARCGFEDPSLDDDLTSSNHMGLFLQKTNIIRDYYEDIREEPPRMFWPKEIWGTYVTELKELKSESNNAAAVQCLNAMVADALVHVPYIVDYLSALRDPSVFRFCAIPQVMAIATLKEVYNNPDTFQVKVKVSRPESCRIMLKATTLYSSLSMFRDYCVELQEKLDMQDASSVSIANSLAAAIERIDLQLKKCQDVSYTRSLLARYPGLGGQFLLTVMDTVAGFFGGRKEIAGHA
As to the kind of experiment: Inhibition of Leishmania major recombinant squalene synthase expressed in Escherichia coli by liquid scintillation counter. The procedure, abridged:
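Soluble E. coli extract expressing L. major SQS truncated by 16 N-terminal and 40 C-terminal residues. Buffer: 50 mM phosphate pH 7.4, 20 mM MgCl2, 5 mM CHAPS, 1% Tween 80, 10 mM DTT, BSA, 0.25 mM NADPH, and a glucose-6-phosphate/G6PDH regenerating system. Substrate 0.5 μM radiolabelled farnesyl pyrophosphate. Squalene band counted by scintillation. IC50 from hyperbolic plot of five concentrations in duplicate, usually run twice.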

Assay [10] has as its system Leishmania amazonensis. Put plainly: Inhibition of sterol biosynthesis in Leishmania mexicana amazonensis promastigotes assessed as reduction in endogenous episterol level at 1 uM after 96 hrs by gas-liquid chromatography. It counts as functional. The arrangement: scale not given: the % may be the effect or the level left. In short, it runs like this: as §1
The next assay has as its system L6. Put plainly: Cytotoxicity against rat L6 cells after 72 hrs by resazurin assay. Type of assay: cell-based. The conditions noted are these: L6, 72 h. The procedure, abridged: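 L-6 cells seeded at 4 × 10⁴ cells/ml in RPMI 1640 with 10% FBS and 2 mM L-glutamine. After 24 h, medium replaced with serial drug dilution and incubated for 72 h at 37°C in 5% CO2. Resazurin added for 2–4 h, fluorescence read at ex 536/em 588 nm. IC50 from sigmoidal curve. Duplicate, with an independent repeat for actives.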

For assay [11], the system named is Leishmania amazonensis. Put plainly: Inhibition of sterol biosynthesis in Leishmania mexicana amazonensis promastigotes assessed as reduction in exogenous cholesterol level at 3 uM after 96 hrs by gas-liquid chromatography. It counts as functional. The arrangement: scale not given: the % may be the effect or the level left. In short, it runs like this: as §1

Assay [12] relates to Leishmania amazonensis. As to the kind of experiment: Inhibition of sterol biosynthesis in Leishmania mexicana amazonensis promastigotes assessed as reduction in endogenous cholesta-5,7,24-trien-3beta-ol level at 1 uM after 96 hrs by gas-liquid chromatography. Type of assay: functional. The arrangement: scale not given: the % may be the effect or the level left. In short, it runs like this: as §1

The subject of assay [13] is Trypanosoma brucei rhodesiense. Put plainly: Trypanocidal activity against Trypanosoma brucei rhodesiense STIB 900 bloodstream form after 72 hrs by resazurin assay. It counts as functional, organism-based. The conditions noted are these: STIB 900, 72 h. The procedure, abridged:
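T. b. rhodesiense STIB 900 bloodstream forms in MEM with 2-mercaptoethanol and 15% heat-inactivated horse serum, with serial drug dilutions. Incubated 72 h at 37°C in 5% CO2. Resazurin added for 2–4 h more, fluorescence read at ex 536/em 588 nm. IC50 from sigmoidal curve. Duplicate, with an independent repeat for actives.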

For the next assay, the system named is Trypanosoma cruzi. As to the kind of experiment: Antitrypanosomal activity against trypomastigotes of Trypanosoma cruzi Tulahuen C2C4 containing lacZ gene in rat L6 cells after 4 days by chlorophenol red-beta-D-galactopyranoside/Nonidet assay. Particulars: Tulahuen C2C4, L6, 96 h. It counts as functional, organism-based. The procedure, abridged: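 L-6 rat myoblasts seeded at 2,000 cells/well in RPMI 1640 with 10% FBS and 2 mM L-glutamine. After 24 h, 5,000 T. cruzi Tulahuen C2C4 lacZ trypomastigotes added with serial drug dilution. Incubated at 37°C in 5% CO2 for 4 days. CPRG/Nonidet substrate added and colour read at 540 nm after 2–4 h. IC50 from sigmoidal curve. Duplicate determinations.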

In assay [14] the test system is Leishmania amazonensis. As to the kind of experiment: Inhibition of sterol biosynthesis in Leishmania mexicana amazonensis promastigotes assessed as reduction in endogenous cholesta-5,7,24-trien-3beta-ol level at 3 uM after 96 hrs by gas-liquid chromatography. Type of assay: functional. Details: scale not given: the % may be the effect or the level left. The procedure, abridged:
as §1

The target of assay [15] is T2, Farnesyltransferase, putative (Trypanosoma cruzi (strain CL Brener), UniProt Q4CXF7).
T2 sequence (Q4CXF7 whole entry): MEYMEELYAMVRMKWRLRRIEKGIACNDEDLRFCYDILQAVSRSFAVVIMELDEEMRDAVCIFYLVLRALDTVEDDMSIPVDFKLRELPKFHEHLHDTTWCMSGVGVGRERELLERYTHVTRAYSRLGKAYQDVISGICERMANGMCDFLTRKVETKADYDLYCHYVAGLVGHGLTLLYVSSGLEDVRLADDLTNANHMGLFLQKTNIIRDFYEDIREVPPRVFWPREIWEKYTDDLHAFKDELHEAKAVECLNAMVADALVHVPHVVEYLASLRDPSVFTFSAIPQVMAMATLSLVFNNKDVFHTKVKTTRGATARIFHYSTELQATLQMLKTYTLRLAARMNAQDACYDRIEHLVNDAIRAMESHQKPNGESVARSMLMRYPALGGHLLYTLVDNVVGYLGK
Put plainly: Inhibition of Trypanosoma cruzi squalene synthase.

Assay [16] can be described thus: Inhibition of Leishmania mexicana squalene synthase.

In brackets after ≈: the same amount, converted by molar mass.

One may read the MIC as the smallest concentration in the dilution series that meets the test's criterion for growth inhibition. A word on the IC50: it is the concentration that gives 50% inhibition. `OC[C@H]1CC2CCN1C[C@@H]2C#Cc1ccc(-c2ccccc2)cc1` (stereo not given in full): the Activity in the assay with Leishmania amazonensis [1] was 10.7%; with Leishmania amazonensis [2] it was 15.4%; with Leishmania amazonensis [4], 36%; with Leishmania amazonensis [5] it was 6.6%; with Leishmania amazonensis [6], above 99%; in the assay on Leishmania amazonensis [7], 7.6%. In addition, the Activity with Leishmania amazonensis [8] turned out to be 49.3%; in the assay on Leishmania amazonensis [10], 7.6%; in the assay with Leishmania amazonensis [11] it was 14%; in the assay on Leishmania amazonensis [12], 20.1%; with Leishmania amazonensis [14], 32.7%. The same molecule yielded an MIC in the assay on Leishmania amazonensis [3] of 10 µM (≈ 3.17 µg/mL). Besides, the IC50 in the assay on Plasmodium falciparum is 1400 nM; in the assay on Leishmania donovani it was 33700 nM; in assay [9], above 1000 nM; in the assay on L6, 11000 nM; in assay [13] it was 500 nM; with Trypanosoma cruzi, 5800 nM.

As a reminder, the Ki is the dissociation constant of the complex between target and ligand, obtained from inhibition or displacement. On to `OC1(c2ccc(-c3ccccc3)cc2)CN2CCC1CC2` (stereo not given), for which the Activity was found to be 17.5% in the assay with Leishmania amazonensis [2]; 39.6% with Leishmania amazonensis [4]; 20.8% with Leishmania amazonensis [5]; 65.7% with Leishmania amazonensis [8]; 16.8% in the assay with Leishmania amazonensis [10]; 39.6% in the assay with Leishmania amazonensis [11]. For the same molecule, the results for the Ki in assay [15] and in assay [16] were 62 nM and 12 nM, respectively. Also, the IC50 in [9] came out at 13 nM.

For `OC[C@@H]1CC2CCN1C[C@@H]2C#Cc1ccc(-c2ccccc2)cc1` (stereo not given in full), the Activity with Leishmania amazonensis [1] is 7%; in the assay with Leishmania amazonensis [2] it was 10.3%; in the assay with Leishmania amazonensis [4], 33.7%; in the assay with Leishmania amazonensis [5], 9.3%; in the assay with Leishmania amazonensis [6] it was above 99%; in the assay with Leishmania amazonensis [7], 7.2%. The Activity turned out to be 36.4% in the assay with Leishmania amazonensis [8]; 4.4% with Leishmania amazonensis [10]; 25.2% with Leishmania amazonensis [11]; 41.7% in the assay with Leishmania amazonensis [12]; 24.8% in the assay on Leishmania amazonensis [14]. The MIC against Leishmania amazonensis [3] came out at 3 µM (≈ 0.952 µg/mL). Also, the IC50 with Plasmodium falciparum is 600 nM; in the assay with Leishmania donovani, 18500 nM; in assay [9] it was above 1000 nM; with L6, 10700 nM; in [13], 1200 nM; in the assay on Trypanosoma cruzi, 5600 nM.
